Measured values: ChEMBL document CHEMBL1128667 (J Med Chem, 1995)

Molecular target: Delta-type opioid receptor (Rattus norvegicus, UniProt P33533)
Sequence (P33533 whole entry): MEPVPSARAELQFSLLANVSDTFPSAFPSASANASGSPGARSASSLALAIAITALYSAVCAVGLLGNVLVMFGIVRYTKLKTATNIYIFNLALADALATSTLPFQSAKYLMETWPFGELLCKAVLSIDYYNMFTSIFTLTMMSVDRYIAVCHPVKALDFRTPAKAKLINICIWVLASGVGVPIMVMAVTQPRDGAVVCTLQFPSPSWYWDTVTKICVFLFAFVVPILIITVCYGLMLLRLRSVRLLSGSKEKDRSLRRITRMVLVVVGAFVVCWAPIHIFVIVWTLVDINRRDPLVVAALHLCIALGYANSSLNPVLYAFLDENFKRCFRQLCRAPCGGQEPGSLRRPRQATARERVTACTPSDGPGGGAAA
Assay: Ability to inhibit [3H]DADLE binding to rat brain delta receptor
How it was run: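 [3H]DADLE (1.7-2.5 nM) on rat brain membranes, 3-4 h at 25 °C in 10 mM Tris-HCl pH 7.4 with 100 mM choline chloride, 3 mM MnCl2, 100 nM DAMGO blocking μ sites, and protease inhibitors. Nonspecific with 20 μM levallorphan. 8–10 concentrations, run twice; dilutions in Tris/1 mg/mL BSA. IC50 and slope factor from curve fitting.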
Compound `CN1CCC2(c3cccc(O)c3)CC(=O)/C(=C/c3cccc(Cl)c3)C1C2` (stereo in doubt; (-)-7) [listing 1 of 2 here] has a Ki of 386 nM.

Molecular target: Mu-type opioid receptor (Rattus norvegicus, UniProt P33535)
Sequence (P33535 whole entry): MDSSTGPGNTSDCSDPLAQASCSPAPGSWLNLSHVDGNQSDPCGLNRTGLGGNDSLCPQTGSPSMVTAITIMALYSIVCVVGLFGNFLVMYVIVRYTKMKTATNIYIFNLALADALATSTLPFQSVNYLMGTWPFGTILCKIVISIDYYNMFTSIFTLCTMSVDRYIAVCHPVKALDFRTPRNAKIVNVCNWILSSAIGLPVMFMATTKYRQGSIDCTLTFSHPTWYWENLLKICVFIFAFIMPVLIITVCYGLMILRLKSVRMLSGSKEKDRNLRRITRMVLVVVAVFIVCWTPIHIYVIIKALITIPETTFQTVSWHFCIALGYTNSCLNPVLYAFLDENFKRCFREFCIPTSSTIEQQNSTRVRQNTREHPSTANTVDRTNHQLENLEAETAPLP
Assay: Ability to inhibit [3H]DAMGO binding to rat brain Opioid receptor mu 1
How it was run: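 Rat brain membranes labelled with [3H]DAMGO (1-3 nM), 4 h at 25 °C in 50 mM Tris-HCl pH 7.4 with protease inhibitor cocktail. Nonspecific with 20 μM levallorphan. 8–10 concentrations, run twice; dilutions in Tris with 1 mg/mL BSA, 1 mM stocks in Tris containing 10% DMSO/5% Emulphor. IC50 and slope factor from curve fitting.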
`CN1CCC2(c3cccc(O)c3)CC(=O)/C(=C/c3cccc(Cl)c3)C1C2` (stereo in doubt; (-)-7) [listing 1 of 2 here] gave a Ki of 47.6 nM.

Molecular target: Kappa-type opioid receptor (Cavia porcellus, UniProt P41144)
Sequence (P41144 whole entry): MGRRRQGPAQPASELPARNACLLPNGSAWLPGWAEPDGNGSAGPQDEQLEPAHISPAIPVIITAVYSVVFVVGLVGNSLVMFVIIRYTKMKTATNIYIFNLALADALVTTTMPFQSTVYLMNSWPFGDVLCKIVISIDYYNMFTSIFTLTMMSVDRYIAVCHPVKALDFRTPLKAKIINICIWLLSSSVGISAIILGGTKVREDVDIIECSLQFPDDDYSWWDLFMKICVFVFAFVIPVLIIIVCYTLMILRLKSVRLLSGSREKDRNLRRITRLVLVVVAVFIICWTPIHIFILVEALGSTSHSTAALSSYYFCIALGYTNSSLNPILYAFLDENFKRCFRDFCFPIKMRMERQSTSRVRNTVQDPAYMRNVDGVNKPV
Assay: Ability to inhibit [3H]U-69593 binding to guinea pig Opioid receptor kappa 1
How it was run: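 Guinea pig brain membranes depleted of μ and δ sites by BIT/FIT pretreatment, labelled with [3H]U69,593 (1.2-2.3 nM), 4-6 h at 25 °C in 50 mM Tris-HCl pH 7.4 with protease inhibitors and 1 μg/mL captopril. Nonspecific with 1 μM U69,593. 8–10 concentrations, run twice; IC50 and slope factor from curve fitting.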
`COc1cccc(C23CCN(C)C(C2)/C(=C\c2ccccc2)C(=O)C3)c1` (single isomer, unassigned; (+)) [listing 1 of 2 here] gave a Ki greater than 500 nM. In the case of `CN1CCC2(c3cccc(O)c3)CC(=O)/C(=C/c3cccc(Cl)c3)C1C2` (stereo in doubt; (-)-7) [listing 1 of 2 here], the Ki is reported as greater than 500 nM.

Molecular target: Sigma 2 receptor
Assay: Ability to inhibit [3H](+)-DTG binding to rat liver Sigma receptor type 2 in presence of dextrallorphan
How it was run: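 Rat liver membranes (male Sprague–Dawley, 150–200 g; Tris/sucrose homogenisation, differential centrifugation, 25 °C preincubation). 160 μg protein with 5 nM [3H]DTG plus 1 μM dextrallorphan to mask σ1, 50 mM Tris-HCl pH 8.0, 120 min at 25 °C. Nonspecific with 10 μM haloperidol. Filtration. 12 concentrations (0.05–10 000 or 0.5–100 000 nM); Ki via Cheng–Prusoff with Scatchard Kd; 2–3 experiments in duplicate, ±SEM.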
Compound `COc1cccc(C23CCN(C)C(C2)/C(=C\c2ccccc2)C(=O)C3)c1` (single isomer, unassigned; (+)) [listing 1 of 2 here] has a Ki of 52 nM. `CN1CCC2(c3cccc(O)c3)CC(=O)/C(=C/c3ccccc3)C1C2` (stereo in doubt; 2) [listing 1 of 2 here] showed a Ki of 37 nM. `CN1CCC2(c3cccc(O)c3)CC(=O)/C(=C/c3ccc(Cl)c(Cl)c3)C1C2` (stereo in doubt; 3) showed a Ki of 71.8 nM. Compound `CN1CCC2(c3cccc(O)c3)CC(=O)CC1C2` (stereo in doubt; (-)-1) has a Ki of 25 nM. `CN1CCC2(c3cccc(O)c3)CC(=O)/C(=C/c3cccc(Cl)c3)C1C2` (stereo in doubt; (-)-7) [listing 1 of 2 here] showed a Ki of 123 nM.

Tested on: Sigma 2 receptor
Assay: Ratio of binding affinity towards guinea-pig brain […] receptor to rat liver sigma-2 receptor
In the case of `CN1CCC2(c3cccc(O)c3)CC(=O)/C(=C/c3ccccc3)C1C2` (single isomer, unassigned; (+)), the Ratio is reported as 79. With `COc1ccc(/C=C2/C(=O)CC3(c4cccc(O)c4)CCN(C)C2C3)cc1` (single isomer, unassigned; (+)) the Ratio was 88. With `COc1cccc(/C=C2/C(=O)CC3(c4cccc(O)c4)CCN(C)C2C3)c1` (single isomer, unassigned; (+)) the Ratio was 157. Work on `COc1cccc(C23CCN(C)C(C2)/C(=C\c2ccccc2)C(=O)C3)c1` (single isomer, unassigned; (+)) [listing 2 of 2 here] yielded a Ratio of 2.8. Compound `CN1CCC2(c3cccc(O)c3)CC(=O)/C(=C/c3ccc(Cl)cc3)C1C2` (single isomer, unassigned; (-)) has a Ratio of 0.69. Work on `COc1ccc(/C=C2/C(=O)CC3(c4cccc(O)c4)CCN(C)C2C3)cc1` (single isomer, unassigned; (-)) yielded a Ratio of 0.1. With `COc1cccc(/C=C2/C(=O)CC3(c4cccc(O)c4)CCN(C)C2C3)c1` (single isomer, unassigned; (-)) the Ratio was 0.12. In the case of `CN1CCC2(c3cccc(O)c3)CC(=O)/C(=C/c3ccccc3)C1C2` (stereo in doubt; 2) [listing 2 of 2 here], the Ratio is reported as 0.63. `COc1ccc(/C=C2/C(=O)CC3(c4cccc(O)c4)CCN(C)C2C3)cc1` (stereo in doubt; 4) gave a Ratio of 0.53. Compound `CN1CCC2(c3cccc(O)c3)CC(=O)/C(=C/c3ccc(Cl)cc3)C1C2` (stereo in doubt; 5) has a Ratio of 4. Work on `COc1cccc(/C=C2/C(=O)CC3(c4cccc(O)c4)CCN(C)C2C3)c1` (stereo in doubt; 6) yielded a Ratio of 0.18. For `CN1CCC2(c3cccc(O)c3)CC(=O)/C(=C/c3cccc(Cl)c3)C1C2` (stereo in doubt; 7), the Ratio was 1.5. `COc1cccc(C23CCN(C)C(C2)/C(=C\c2ccccc2)C(=O)C3)c1` (stereo in doubt; 10) gave a Ratio of 1.7. In the case of `CN1CCC2(c3cccc(O)c3)CC(=O)/C(=C/c3ccc(Cl)cc3)C1C2` (stereo in doubt; (+)-5), the Ratio is reported as 119. `CN1CCC2(c3cccc(O)c3)CC(=O)/C(=C/c3cccc(Cl)c3)C1C2` (stereo in doubt; (+)-7) gave a Ratio of 138. `CN1CCC2(c3cccc(O)c3)CC(=O)/C(=C/c3ccccc3)C1C2` (stereo in doubt; (-)-2) gave a Ratio of 0.06. Work on `CN1CCC2(c3cccc(O)c3)CC(=O)/C(=C/c3cccc(Cl)c3)C1C2` (stereo in doubt; (-)-7) [listing 2 of 2 here] yielded a Ratio of 0.25.

Molecular target: not listed separately
Assay: Ability to inhibit [3H](+)-pentazocine binding to guinea pig brain Sigma receptor type 1
In the case of `CN1CCC2(c3cccc(O)c3)CC(=O)/C(=C/c3ccccc3)C1C2` (stereo in doubt; 2) [listing 1 of 2 here], the Ki is reported as 23.3 nM. In the case of `CN1CCC2(c3cccc(O)c3)CC(=O)/C(=C/c3ccc(Cl)c(Cl)c3)C1C2` (stereo in doubt; 3), the Ki is reported as 65.3 nM.
